The target in series [1] is T1, NAD-dependent protein deacetylase sirtuin-1 (Homo sapiens) (UniProt Q96EB6).
T1 sequence (whole entry): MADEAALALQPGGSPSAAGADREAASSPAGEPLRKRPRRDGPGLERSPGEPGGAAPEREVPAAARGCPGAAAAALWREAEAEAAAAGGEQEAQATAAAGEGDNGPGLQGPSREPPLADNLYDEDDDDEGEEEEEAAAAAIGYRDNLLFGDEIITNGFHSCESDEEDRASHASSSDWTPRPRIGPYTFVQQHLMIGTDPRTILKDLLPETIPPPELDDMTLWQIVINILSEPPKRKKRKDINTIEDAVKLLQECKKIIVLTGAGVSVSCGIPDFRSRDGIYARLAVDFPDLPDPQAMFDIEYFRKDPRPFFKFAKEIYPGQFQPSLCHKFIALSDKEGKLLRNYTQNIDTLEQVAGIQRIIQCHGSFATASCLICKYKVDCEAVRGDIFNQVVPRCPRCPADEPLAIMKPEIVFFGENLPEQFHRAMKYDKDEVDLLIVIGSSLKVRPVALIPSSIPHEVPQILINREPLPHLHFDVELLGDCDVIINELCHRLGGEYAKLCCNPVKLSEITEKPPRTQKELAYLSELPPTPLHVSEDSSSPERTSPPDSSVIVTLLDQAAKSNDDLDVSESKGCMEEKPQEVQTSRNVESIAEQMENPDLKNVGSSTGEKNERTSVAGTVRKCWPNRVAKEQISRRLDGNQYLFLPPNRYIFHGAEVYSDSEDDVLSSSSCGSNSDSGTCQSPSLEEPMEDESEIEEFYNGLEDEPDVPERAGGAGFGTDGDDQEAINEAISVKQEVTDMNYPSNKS
Nature of the series: Inhibition of His-tagged human recombinant SIRT1 expressed in Escherichia coli at 20 uM using Cbz-Lys(Ac)-AMC as substrate by fluorescence assay. In short, it runs like this:
(§1)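 Fluorescence deacetylase assay with in-house Cbz-Lys(Ac)-AMC substrate. Values are means of three experiments on racemic material. Single-point lines were tested at 20 µM, and less than 20% inhibition was scored as no inhibition.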

The target in series [2] is T2, NAD-dependent protein deacetylase sirtuin-2 (Homo sapiens) (UniProt Q8IXJ6).
T2 sequence (whole entry): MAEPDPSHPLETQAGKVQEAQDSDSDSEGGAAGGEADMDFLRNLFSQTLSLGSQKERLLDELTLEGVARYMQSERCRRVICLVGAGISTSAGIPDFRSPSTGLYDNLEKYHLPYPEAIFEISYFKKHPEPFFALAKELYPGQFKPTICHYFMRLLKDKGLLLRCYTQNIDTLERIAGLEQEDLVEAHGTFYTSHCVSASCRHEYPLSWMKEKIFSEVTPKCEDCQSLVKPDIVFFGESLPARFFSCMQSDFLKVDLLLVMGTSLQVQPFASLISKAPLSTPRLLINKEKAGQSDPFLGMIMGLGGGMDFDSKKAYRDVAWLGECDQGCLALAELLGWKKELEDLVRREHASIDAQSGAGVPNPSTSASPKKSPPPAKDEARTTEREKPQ
Nature of the series: Inhibition of His-tagged human recombinant SIRT2 expressed in Escherichia coli at 20 uM using Cbz-Lys(Ac)-AMC as substrate by fluorescence assay. In short, it runs like this:
as §1

In the next series the target is Histone deacetylase 1 (Homo sapiens, UniProt Q13547). Description: Inhibition of HDAC1 (unknown origin).
Series [3] addresses T3, NAD-dependent protein deacetylase sirtuin-1 (Homo sapiens, UniProt Q96EB6).
T3 sequence (Q96EB6 whole entry): T1 sequence (whole entry)
Nature of the series: Inhibition of His-tagged human recombinant SIRT1 expressed in Escherichia coli using Cbz-Lys(Ac)-AMC as substrate by fluorescence assay.

For series [4], the target named is T1, NAD-dependent protein deacetylase sirtuin-1 (Homo sapiens). Nature of the series: Inhibition of SIRT1-mediated endogenous p53 deacetylase activity in human Namalwa cells assessed as concentration required to […] to twice the basal level after 3 hrs by ELISA. It counts as cell-based. In short, it runs like this:
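Namalwa cells, 50,000/well, were exposed 3 h at 37 °C, 5% CO2, to 0.005–50 µM final (0.95% DMSO). Lysates were ELISA-captured on anti-p53 (DO-1), probed overnight with anti-acetyl-Lys382-p53, then HRP conjugate and Amplex Red (15 min; ex 550/em 610 nm). IC2xB is the concentration doubling basal (lowest) fluorescence. Means of three experiments.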

Another series concerns Plasma. Nature of the series: Metabolic stability in mouse plasma. It counts as ADME, cell-free.
The nature of series [5]: Clearance in rat. To be noted: in vivo. It counts as ADME, organism-based.
The nature of series [6]: Half life in rat. It is filed as ADME, organism-based. To be noted: in vivo.
Series [7] can be described thus: Oral bioavailability in rat. It is filed as ADME, organism-based. To be noted: in vivo.
The target of series [8] is T4, NAD-dependent protein deacetylase sirtuin-2 (Homo sapiens, UniProt Q8IXJ6).
T4 sequence (Q8IXJ6 whole entry): T2 sequence (whole entry)
Description: Inhibition of His-tagged human recombinant SIRT2 expressed in Escherichia coli using Cbz-Lys(Ac)-AMC as substrate by fluorescence assay.

Active and inactive are the calls of the source.

Histone deacetylase 1, sequence (Q13547 whole entry): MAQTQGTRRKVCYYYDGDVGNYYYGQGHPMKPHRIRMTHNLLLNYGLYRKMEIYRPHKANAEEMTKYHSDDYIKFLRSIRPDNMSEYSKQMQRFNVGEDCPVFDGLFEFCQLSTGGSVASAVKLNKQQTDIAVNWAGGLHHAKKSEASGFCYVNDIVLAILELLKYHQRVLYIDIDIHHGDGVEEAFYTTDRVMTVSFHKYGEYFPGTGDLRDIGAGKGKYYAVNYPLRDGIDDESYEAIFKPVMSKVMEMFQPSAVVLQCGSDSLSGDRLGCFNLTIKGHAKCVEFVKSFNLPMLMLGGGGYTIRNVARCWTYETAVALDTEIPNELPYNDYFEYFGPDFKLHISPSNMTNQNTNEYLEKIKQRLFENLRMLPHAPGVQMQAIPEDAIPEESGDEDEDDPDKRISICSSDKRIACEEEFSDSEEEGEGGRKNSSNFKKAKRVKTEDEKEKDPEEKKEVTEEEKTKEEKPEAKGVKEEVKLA

As a reminder, the inhibition is the change of the read-out against control, counted positive when it falls. Take `NC(=O)C1CC(c2ccccc2)Cc2c(-c3ccc(Cl)cc3)n[nH]c21` (mixture of isomers): the inhibition in series [1] was 59%; in series [2], 62%. The inhibition result at Histone deacetylase 1 was “inactive”.

By IC50 is commonly meant the concentration that inhibits the measured activity by half. For orientation: clearance means the volume of plasma or blood freed of the substance per unit of time. A low value points to a low capacity for elimination. One may read the half-life as the time needed for the level to fall by half in the phase considered. The low end stands for rapid decline, the high end for slow decline. As usually defined, the bioavailability is dose-corrected exposure relative to a reference, in per cent. A low value points to poor availability. Take `NC(=O)C1CCCc2c(-c3ccc(Cl)cc3)n[nH]c21` (racemic): the IC50 in series [3] turned out to be 1 µM. Besides, the inhibition in [2] amounted to 43%. Also, the inhibition result at Histone deacetylase 1 was “inactive”. Besides, the INH in series [4] was determined as 0.5 µM. In addition, the Stability result with Plasma is “Stable”. The same compound showed a clearance in [5] of 30 mL/min/kg. In addition, in series [6], the half-life was 1.1 h. The bioavailability in [7] turned out to be 20%.

As for `NC(=O)C1CCCc2c(-c3ccc(Cl)c(F)c3)n[nH]c21` (racemic), the IC50 in series [3] is 2.6 µM. The inhibition in series [2] is 44%. Further, the inhibition result on Histone deacetylase 1 was “inactive”.

Regarding `NC(=O)C1CCCc2c(-c3ccc(Br)cc3)n[nH]c21` (racemic), the concentration for half-maximal inhibition (IC50) in series [3] was 1.9 µM. The inhibition in series [2] came to 47%. Moreover, the inhibition result on Histone deacetylase 1 was “inactive”. In series [4], the INH was 1.5 µM.

Take `Cc1ccc(-c2n[nH]c3c2CCCC3C(N)=O)cc1` (racemic): the IC50 in series [3] is 6.2 µM. Moreover, the inhibition in series [2] was determined as 36%. Further, at Histone deacetylase 1, the inhibition entry was “inactive”.

In the case of `NC(=O)C1CCCc2c(-c3cc(Br)cs3)n[nH]c21` (racemic), in [3], the IC50 was found to be 11 µM. The inhibition in [2] was less than 20%. The inhibition entry at Histone deacetylase 1 is “inactive”.

Turning to `NC(=O)C1CCCc2c(-c3cc4ccccc4s3)n[nH]c21` (racemic), the IC50 in series [3] is 1.7 µM; in [8], 5.3 µM. For the same compound, at Histone deacetylase 1, the inhibition entry was “inactive”.

`NC(=O)C1CCCc2c(-c3cc4ccccc4o3)n[nH]c21` (racemic): the IC50 in [3] was determined as 3.1 µM; in series [8], 9 µM. In addition, on Histone deacetylase 1, the inhibition result is “inactive”.

For the compound `NC(=O)C1CCCc2c(-c3nc4ccccc4s3)n[nH]c21` (racemic), the IC50 in series [3] is 2.2 µM; in [8], 8.3 µM. Besides, the inhibition entry on Histone deacetylase 1 is “inactive”. Moreover, in [4], the INH stood at 0.9 µM.

`Cn1c(-c2n[nH]c3c2CCCC3C(N)=O)cc2ccccc21` (racemic): the half-maximal inhibitory concentration (IC50) was found to be 2.7 µM in series [3] and 7.8 µM in [8]. In addition, the inhibition entry at Histone deacetylase 1 is “inactive”.

For the compound `NC(=O)C1CCCCc2c(-c3ccc(Cl)cc3)n[nH]c21` (racemic), the IC50 in series [3] was 2.1 µM; in [8], 6.8 µM. The inhibition result on Histone deacetylase 1 was “inactive”. In addition, in [4], the INH turned out to be 0.8 µM.

As to `CC1(C)CCC(C(N)=O)c2[nH]nc(-c3ccc(Cl)cc3)c21` (racemic), the inhibition in series [1] and in series [2] was less than 20% throughout. Moreover, the inhibition result on Histone deacetylase 1 was “inactive”.

As to `CC1(C)Cc2c(-c3cc4ccccc4s3)n[nH]c2C(C(N)=O)C1` (racemic), the figures for the inhibition in series [1] and in series [2] were 53% and 67%, respectively. Further, on Histone deacetylase 1, the inhibition result was “inactive”.

Turning to `CC1(C)Cc2c(-c3ccc(Br)cc3)n[nH]c2C(C(N)=O)C1` (racemic), the inhibition amounted to 56% in series [1] and 42% in series [2]. On Histone deacetylase 1, the inhibition result was “inactive”.

For `CC1(C)Cc2c(-c3ccc(Cl)c(Cl)c3)n[nH]c2C(C(N)=O)C1` (racemic), the inhibition in [1] came out at 23%; in [2] it was 28%. Further, the inhibition result at Histone deacetylase 1 is “inactive”.

On to `CCOC(=O)C1CCCc2c(-c3ccc(Cl)c(F)c3)n[nH]c21` (racemic), for which the inhibition in series [1] and in series [2] was less than 20% throughout. For the same compound, the inhibition result at Histone deacetylase 1 was “inactive”.

On to `CNC(=O)C1CCCc2c(-c3ccc(Cl)cc3)n[nH]c21` (racemic), for which the inhibition in series [1] and in series [2] was less than 20% throughout. In addition, the inhibition entry on Histone deacetylase 1 is “inactive”.

For `COc1ccc(-c2n[nH]c3c2CCCC3C(N)=O)cc1` (racemic), the inhibition in series [1] and in [2] was less than 20% throughout. Moreover, the inhibition result at Histone deacetylase 1 is “inactive”.

With `Cn1c(-c2n[nH]c3c2CC(C)(C)CC3C(N)=O)cc2ccccc21` (racemic), the inhibition in series [1] and in series [2] was less than 20% each time. In addition, the inhibition entry at Histone deacetylase 1 was “inactive”.

As to `Cn1c(-c2n[nH]c3c2CCCC3C(N)=O)cc2cc(Cl)ccc21` (racemic), the inhibition in series [1] came out at 31%; in [2], 51%. For the same compound, at Histone deacetylase 1, the inhibition result was “inactive”.

Consider `Cn1cc(-c2n[nH]c3c2CCCC3C(N)=O)c2ccccc21` (racemic), for which the inhibition in [1] and in series [2] was less than 20% each time. For the same compound, the inhibition result at Histone deacetylase 1 is “inactive”.

`NC(=O)C1CC2(Cc3c(-c4ccc(Cl)cc4)n[nH]c31)OCCO2` (racemic): the inhibition in series [1] and in [2] was less than 20% throughout. At Histone deacetylase 1, the inhibition result was “inactive”.

As to `NC(=O)C1CCCCCc2c(-c3ccc(Cl)cc3)n[nH]c21` (racemic), the inhibition is 28% in series [1] and 22% in series [2]. In addition, the inhibition entry on Histone deacetylase 1 was “inactive”.

`NC(=O)C1CCCc2c(-c3cc4cc(Br)ccc4s3)n[nH]c21` (racemic): the inhibition was 38% in series [1] and 33% in series [2]. Further, the inhibition result on Histone deacetylase 1 was “inactive”.

Regarding `NC(=O)C1CCCc2c(-c3cc4ccccc4[nH]3)n[nH]c21` (racemic), the inhibition in series [1] worked out at 46%; in [2], 43%. The inhibition entry on Histone deacetylase 1 was “inactive”.

Take `NC(=O)C1CCCc2c(-c3ccc(C(F)(F)F)cc3)n[nH]c21` (racemic): the inhibition in series [1] and in [2] was less than 20% throughout. Moreover, the inhibition result at Histone deacetylase 1 is “inactive”.

For `NC(=O)C1CCCc2c(-c3ccc(Cl)cc3Cl)n[nH]c21` (racemic), the inhibition was 24% in series [1] and less than 20% in series [2]. Also, the inhibition result on Histone deacetylase 1 is “inactive”.

As for `NC(=O)C1CCCc2c(-c3ccc(F)cc3)n[nH]c21` (racemic), the inhibition was 42% in [1] and less than 20% in series [2]. Further, at Histone deacetylase 1, the inhibition result was “inactive”.

`NC(=O)C1CCCc2c(-c3cccc(Cl)c3)n[nH]c21` (racemic): the figures for the inhibition in series [1] and in series [2] were 27% and less than 20%, respectively. The inhibition result at Histone deacetylase 1 is “inactive”.

For `NC(=O)C1CCCc2c(-c3ccccc3)n[nH]c21` (racemic), the inhibition in [1] was 44%; in series [2] it was less than 20%. The inhibition result on Histone deacetylase 1 was “inactive”.

With `NC(=O)C1CCCc2c(-c3ccccc3Cl)n[nH]c21` (racemic), the results for the inhibition in series [1] and in [2] were less than 20% and 11%, respectively. The inhibition entry on Histone deacetylase 1 is “inactive”.

Take `NC(=O)C1CCCc2c(-c3cccs3)n[nH]c21` (racemic): the inhibition in series [1] was 47%; in [2], less than 20%. In addition, on Histone deacetylase 1, the inhibition result is “inactive”.

On to `NC(=O)C1CCCc2c(-c3csc4ccccc34)n[nH]c21` (racemic), for which the inhibition came to 48% in series [1] and 44% in [2]. For the same compound, the inhibition entry at Histone deacetylase 1 is “inactive”.

For `NC(=O)C1Cc2ccccc2Cc2c(-c3ccc(Cl)cc3)n[nH]c21` (racemic), the inhibition amounted to 42% in series [1] and 50% in series [2]. Further, the inhibition result at Histone deacetylase 1 was “inactive”.

The record behind these values is ChEMBL document CHEMBL3425433, “Discovery of bicyclic pyrazoles as class III histone deacetylase SIRT1 and SIRT2 inhibitors” (Bioorg Med Chem Lett, 2015).
